Test results as given in ChEMBL document CHEMBL1152867, “Targeting QseC signaling and virulence for antibiotic development” (Science, 2008).
Activity calls are given as the source filed them. The rule behind the calls is not given here.

What was measured:
Escherichia coli [1] = experiment: Antibacterial activity against Escherichia coli infected in New Zealand white rabbit assessed as inhibition of bacterial colonization in ileum at 20 mg/kg administered 3 hrs post-bacterial challenge; format: functional, organism-based; design: dose 20 mg/kg
Escherichia coli [2] = experiment: Inhibition of epinephrine-induced Qsec-dependent virulence gene ler expression in Escherichia coli at 5 pM by quantitative real-time PCR; format: functional, organism-based
Escherichia coli [3] = experiment: Inhibition of [3H]norepinephrine binding to Escherichia coli Qsec at 5 fM by liposome-based scintillation counting assay
Outline: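 Liposomes reconstituted with QseC were loaded with tritiated norepinephrine (5 μM) by freeze-thaw in liquid N2 and held 10 min at room temperature, so unbound signal could diffuse out. They were pelleted at 12,000g for 5 min and counted for tritium. Counts were normalized to liposomes loaded with 5 μM tyrosine. Compound was tested at 5 pM and 5 fM.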

Escherichia coli [4] = experiment: Bactericidal activity against Escherichia coli 8624 at 1 uM in presence of epinephrine; format: functional, organism-based
[5] = biological target: Beta-2 adrenergic receptor (Homo sapiens) (UniProt P07550); experiment: Activation of human beta-2-adrenergic receptor expressed in HEK293 cells assessed as cAMP release at 5 uM; format: functional, cell-based
Chain of Beta-2 adrenergic receptor (Homo sapiens) (P07550 whole entry, looked up): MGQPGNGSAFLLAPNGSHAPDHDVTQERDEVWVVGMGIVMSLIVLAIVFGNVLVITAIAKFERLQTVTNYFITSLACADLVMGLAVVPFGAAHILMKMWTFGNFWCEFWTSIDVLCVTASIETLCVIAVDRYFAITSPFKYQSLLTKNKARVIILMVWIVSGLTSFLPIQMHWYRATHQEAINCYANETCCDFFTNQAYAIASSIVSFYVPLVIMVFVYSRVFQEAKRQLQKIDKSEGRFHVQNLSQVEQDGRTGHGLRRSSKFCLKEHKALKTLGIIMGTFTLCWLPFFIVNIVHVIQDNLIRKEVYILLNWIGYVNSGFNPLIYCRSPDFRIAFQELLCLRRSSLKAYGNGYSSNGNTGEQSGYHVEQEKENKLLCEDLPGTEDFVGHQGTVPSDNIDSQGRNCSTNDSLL
Outline: (§1)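 Live HEK293 cells carried an EPAC-based cAMP BRET reporter and expressed endogenous β2 or exogenous β1 or β3 adrenergic receptors. Cells were exposed to test compound alone at 5 μM. Values are means of triplicates, representative of 3 experiments.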

Escherichia coli [6] = experiment: Inhibition of AI3-induced Qsec-dependent virulence gene stx2A expression in Escherichia coli at 5 pM by quantitative real-time PCR; format: functional, organism-based
Mus musculus [7] = experiment: Toxicity in CD1 mouse assessed as WBC counts at 20 mg/kg, po administered daily once for 5 days measured 3 days after final dose; format: organism-based; design: dose 20 mg/kg, route oral; conditions: in vivo, 72 h
Mus musculus [8] = experiment: Toxicity in CD1 mouse assessed as triglyceride levels at 20 mg/kg, po administered daily once for 5 days measured 3 days after final dose; format: organism-based; design: dose 20 mg/kg, route oral; conditions: in vivo, 72 h
Outline: (§2)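 Female CD-1 mice (~22 g), three per group, given 20 mg/kg by oral gavage once daily for 5 days. Vehicle-only mice served as controls. Animals were weighed and observed daily. Three days after the last dose they were weighed and sacrificed. Blood was taken for chemistry and complete blood counts, and organs were weighed.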

[9] = Terminal half life in CD1 mouse at 20 mg/kg, po; format: ADME, organism-based; design: dose 20 mg/kg, route oral; conditions: in vivo, read-out: beta t1/2
Outline: (§3)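 Terminal cardiac bleeds were taken in groups of three at set times. Plasma was acetonitrile-precipitated with internal standard and analysed by LC/MS/MS against a spiked-plasma standard curve. Parameters came from noncompartmental analysis.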

Escherichia coli [10] = experiment: Inhibition of epinephrine-induced EspA protein secretion in Escherichia coli 8624 at 5 pM by Western blot; format: functional, organism-based
Outline: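 Secreted proteins in cell-free supernatant were TCA-precipitated and immunoblotted with rabbit polyclonal anti-EspA and anti-EspB, with ECL detection.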

Mus musculus [11] = experiment: Toxicity in CD1 mouse assessed as RBC counts at 20 mg/kg, po administered daily once for 5 days measured 3 days after final dose; format: organism-based; design: dose 20 mg/kg, route oral; conditions: in vivo, 72 h
Mus musculus [12] = experiment: Toxicity in CD1 mouse assessed as mean corpuscular hemoglobin at 20 mg/kg, po administered daily once for 5 days measured 3 days after final dose; format: organism-based; design: dose 20 mg/kg, route oral; conditions: in vivo, 72 h; outline: as §2
[13] = biological target: Beta-2 adrenergic receptor (Homo sapiens) (UniProt P07550); experiment: Effect on terbulaline-induced human beta-2-adrenergic receptor activation expressed in HEK293 cells assessed as cAMP release at 5 uM; format: functional, cell-based
Outline: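 HEK293 cells carried an EPAC-based cAMP BRET reporter. The agonist for β1 (exogenous) was 1 nM dobutamine, for β2 (endogenous) 100 nM terbutaline, and for β3 (exogenous) 10 nM BRL37344. Each agonist was given alone or with 5 μM compound. Live-cell cAMP was read as triplicate means, representative of 3 experiments.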

Mus musculus [14] = experiment: Toxicity in CD1 mouse assessed as serum total protein levels at 20 mg/kg, po administered daily once for 5 days measured 3 days after final dose; format: organism-based; design: dose 20 mg/kg, route oral; conditions: in vivo, 72 h; outline: as §2
Escherichia coli [15] = experiment: Antibacterial activity against Escherichia coli 8624 assessed as induction of SOS response; format: functional, organism-based
[16] = tested on: Francisella tularensis subsp. tularensis SCHU S4; experiment: Inhibition of virulence gene pdpA expression in Francisella tularensis SCHU S4 at 5 pM by quantitative real-time PCR; format: functional, organism-based
Mus musculus [17] = experiment: Toxicity in CD1 mouse assessed as aspartate transaminase levels at 20 mg/kg, po administered daily once for 5 days measured 3 days after final dose; format: organism-based; design: dose 20 mg/kg, route oral; conditions: in vivo, 72 h
Escherichia coli [18] = experiment: Antibacterial activity against Escherichia coli infected in New Zealand white rabbit assessed as inhibition of bacterial colonization in ileum at 20 mg/kg pretreated before 3 hrs of bacterial challenge; format: functional, organism-based; design: dose 20 mg/kg
Salmonella typhimurium [19] = experiment: Antibacterial activity against Salmonella Typhimurium SL1344 infected in 129x1/SvJ mouse assessed as reduction of bacterial CFU in spleen at 20 mg/kg, po after 48 hrs relative to control; format: functional
Escherichia coli [20] = experiment: Inhibition of AI3-induced Qsec-dependent virulence gene eae expression in Escherichia coli at 5 pM by quantitative real-time PCR; format: functional, organism-based
[21] = biological target: Beta-3 adrenergic receptor (Homo sapiens) (UniProt P13945); experiment: Activation of human beta-3-adrenergic receptor expressed in HEK293 cells assessed as cAMP release at 5 uM; format: functional, cell-based; outline: as §1
Chain of Beta-3 adrenergic receptor (Homo sapiens) (P13945 whole entry, looked up): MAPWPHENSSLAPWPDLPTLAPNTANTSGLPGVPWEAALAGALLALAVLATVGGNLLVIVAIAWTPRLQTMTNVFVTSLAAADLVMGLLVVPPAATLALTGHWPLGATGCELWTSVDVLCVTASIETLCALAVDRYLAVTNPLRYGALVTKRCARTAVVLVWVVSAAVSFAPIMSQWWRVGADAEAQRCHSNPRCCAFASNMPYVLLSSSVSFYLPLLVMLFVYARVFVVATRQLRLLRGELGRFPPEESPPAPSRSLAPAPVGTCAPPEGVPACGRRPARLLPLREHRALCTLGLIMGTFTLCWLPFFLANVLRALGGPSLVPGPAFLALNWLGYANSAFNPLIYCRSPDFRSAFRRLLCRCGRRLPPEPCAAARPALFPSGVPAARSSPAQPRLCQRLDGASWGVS

Escherichia coli [22] = experiment: Bactericidal activity against Escherichia coli 8624 at 1 uM; format: functional, organism-based
[23] = tested on: Francisella tularensis subsp. tularensis SCHU S4; experiment: Inhibition of virulence gene mglA expression in Francisella tularensis SCHU S4 at 5 pM by quantitative real-time PCR; format: functional, organism-based
Salmonella typhimurium [24] = experiment: Antibacterial activity against Salmonella Typhimurium SL1344 infected in 129x1/SvJ mouse assessed as reduction of bacterial CFU in liver at 20 mg/kg, po after 48 hrs relative to control; format: functional
Mus musculus [25] = experiment: Toxicity in CD1 mouse assessed as change in spleen weight at 20 mg/kg, po administered daily once for 5 days measured 3 days after final dose; format: organism-based; design: dose 20 mg/kg, route oral; conditions: in vivo, 72 h; outline: as §2
Escherichia coli [26] = experiment: Inhibition of Escherichia coli attaching-effacing lesions formation in infected human HeLa cells at 5 pM by FAS test; format: functional, organism-based
Outline: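 HeLa monolayers on glass coverslips were infected with a 1:100 dilution of overnight LB cultures for 6 h at 37 °C, 5% CO2. Cells were permeabilized with 0.2% Triton X-100 and stained with FITC-phalloidin for actin and propidium iodide for bacteria. Whole fields of ≥6 coverslips per strain were scored for AE lesions by fluorescence microscopy.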

Mus musculus [27] = experiment: Toxicity in CD1 mouse assessed as hemoglobin levels at 20 mg/kg, po administered daily once for 5 days measured 3 days after final dose; format: organism-based; design: dose 20 mg/kg, route oral; conditions: in vivo, 72 h; outline: as §2
Salmonella typhimurium [28] = experiment: Antibacterial activity against Salmonella Typhimurium SL1344 infected in 129x1/SvJ mouse assessed as survival at 20 mg/kg, po administered 3 hrs pre and 3 hrs post-bacterial challenge measured after 24 hrs; format: functional
Outline: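 Female 129x1/SvJ mice, 7–9 weeks old, were infected intraperitoneally with 10^8 cfu S. typhimurium SL1344. The test agent was given orally at 20 mg/kg in 5% DMSO/23% PEG400/70% Na bicarbonate pH 9/2% Tween 80, 3 h before and 3 h after infection. Controls were drug alone and infection alone. Groups of 10 mice were used and the experiment was repeated twice. Morbidity and death were recorded daily, and survivors were euthanized at day 12.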

[29] = Clearance in CD1 mouse at 20 mg/kg, po; format: ADME, organism-based; design: dose 20 mg/kg, route oral; conditions: in vivo; outline: as §3
Mus musculus [30] = experiment: Toxicity in CD1 mouse assessed as mean corpuscular hemoglobin concentration at 20 mg/kg, po administered daily once for 5 days measured 3 days after final dose; format: organism-based; design: dose 20 mg/kg, route oral; conditions: in vivo, 72 h; outline: as §2
Escherichia coli [31] = experiment: Inhibition of AI3-induced Qsec-dependent virulence gene flhDC expression in Escherichia coli at 5 pM by quantitative real-time PCR; format: functional, organism-based

SMILES: O=S(=O)(Nc1ccccc1)c1ccc(NC(=S)Nc2ccccc2)cc1
- Activity (Escherichia coli [1]): inactive
- Activity (Escherichia coli [2]): Active
- Activity (Escherichia coli [3]): inactive
- Activity (Escherichia coli [4]): inactive
- Activity [5]: inactive
- Activity (Escherichia coli [6]): Active
- Activity (Mus musculus [7]): 1.5 K/uL
- Activity (Mus musculus [8]): 99.3 mg/dL
- half-life [9]: 4.92 h
- Activity (Escherichia coli [10]): Active
- Activity (Mus musculus [11]): 7.4 M/uL
- Activity (Mus musculus [12]): 16.1 pg
- Activity [13]: inactive
- Activity (Mus musculus [14]): 4.4 g/dL
- Activity (Escherichia coli [15]): inactive
- Activity [16]: Active
- Activity (Mus musculus [17]): 120.3 U/L
- Activity (Escherichia coli [18]): inactive
- fold change (FC) (Salmonella typhimurium [19]): 10
- Activity (Escherichia coli [20]): Active
- Activity [21]: inactive
- Activity (Escherichia coli [22]): inactive
- Activity [23]: Active
- fold change (FC) (Salmonella typhimurium [24]): 10
- Activity (Mus musculus [25]): Non-toxic
- Activity (Escherichia coli [26]): Active
- Activity (Mus musculus [27]): 12 g/dL
- Activity (Salmonella typhimurium [28]): 80%
- CL/F [29]: 2.34 mL/min
- Activity (Mus musculus [30]): 31.3 g/dL
- Activity (Escherichia coli [31]): Active
